VLA-4 inh – inhibition in a human VLA-4 binding assay. 0.2% of 330,000 active. P13612. inhibition, % (about 7 µM as worked out from the volumes in the protocol). VLA-4 expressing cells, ligand binding flow cytometry; in the data active means inhibition above about 50%
SENP1 FRET inh – blocks the human SENP1 SUMO protease catalytic domain | recombinant SENP1 catalytic domain, CyPet-SUMO1-YPet FRET cleavage | inhibition, % at 10 µM | 0.21% of 360,000 active | AID 624204;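 active means inhibition at least 30% at 10 µM, raw YFP signal under a set limit, fluorescence ratio 0.5 to 1.5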;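 further: 0% = enzyme with DMSO and 100% = no enzyme wells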
Target sequence (Q9P0U3 419-644 limits assumed): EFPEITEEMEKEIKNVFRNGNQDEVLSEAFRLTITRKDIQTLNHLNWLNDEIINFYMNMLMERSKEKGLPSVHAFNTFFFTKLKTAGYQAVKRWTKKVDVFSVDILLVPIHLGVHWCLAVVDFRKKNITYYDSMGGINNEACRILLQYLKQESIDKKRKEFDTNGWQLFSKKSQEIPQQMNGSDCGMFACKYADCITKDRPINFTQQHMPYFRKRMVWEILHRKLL
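Test system: recombinant human SENP1 catalytic domain, His6-tagged / Medium: pH 8 Tris buffer with EDTA, NaCl, BME, BSA, NP40, catalase / Also added: SUMO1 FRET substrate flanked by Cypet and Ypet, 25 nM / Times: 50 min reaction at room temperature / Signal: FRET, CFP and YFP emission / Control set: no-enzyme low control and enzyme-plus-DMSO high control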
Myeloid diff 2 – promotes myeloid progenitor differentiation; ER-HoxA9 myeloid progenitors, lysozyme-GFP differentiation, flow cytometry; calls only at 10 µM; 1% of 360,000 active;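 active means normalized GFP-positive differentiation at or above the plate's own cutoff, the solvent-only control mean plus 3 SD; inconclusive means no clear call, values can overlap the other calls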;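 further: cells exposed to compound for four days before flow analysis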
Platelet DG rel – modulates dense granule release in human platelets. human platelet-rich plasma, SFLLRN dense granule ATP release, luminescence. inhibition, %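 (compounds screened at 7.5 µM in platelet-rich plasma)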. 0.22% of 300,000 active;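 active means mean replicate score, as percent of positive control, at or above 50; inconclusive means mean below 50 but at least one replicate at or above 50; inactive means mean and every replicate below 50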
Starred values were filed as active, the others as inactive; i = inactive; ? = inconclusive; · = no result given; + = active, no number. Rows were chosen to be rich in hits. Some 1.5% of all compounds tested hit in one or more screens of this group.

SMILES	VLA-4 inh	SENP1 FRET inh	Myeloid diff 2	Platelet DG rel
Cc1noc(/C=C/c2ccco2)c1S(=O)(=O)N1CCC(C(=O)NC(C)c2ccccc2)CC1 (stereo not given)	14	0	+	1
CC(=O)Nc1nc(C)nc(-c2ccccc2OC(C)=O)n1	9	2	i	-3
CCOC(=O)CN1C(=O)C(=O)N(Cc2c(C)cc(C)cc2C)C1=O	8	1	+	6
COc1ccccc1CCNC(=O)C(=O)NCC1CCCN1S(=O)(=O)c1ccccc1 (stereo not given)	3	-5	i	16
NC(=O)c1ccccc1N/C=C/C(=O)c1ccc(Cl)cc1Cl	·	-66	·	52*
Cc1ccccc1N1C(=O)C2CCCN2C1=S (stereo not given)	15	1	i	·
COc1ccc(C(C)=O)cc1Cn1c(C)c(C(=O)NCc2ccc(C(C)C)cc2)sc1=O	·	4	+	·
CN(Cc1ccccc1)C(=O)c1cccc(NC(=O)Cc2cccc(NC(=O)C3CCN(C(=O)C4CC4)CC3)c2)c1	·	2	+	·
Cn1ccnc1SCC(=O)Nc1cc(F)ccc1F	5	1	i	-19
CCN1/C(=C/c2ccc3cc(C)ccc3[n+]2CC)Sc2ccc3sccc3c21	i	58*	+	6
COc1ccc(CCC(=O)Nc2ccc(S(=O)(=O)NC3=NCCCCC3)cc2)cc1	·	1	i	·
O=C(c1ccc(S(=O)(=O)N2CCCC2)cc1)N1CCCCCC1	·	2	i	-1
COc1ccccc1NC(=O)c1ccc2c(c1)N(CC(=O)NC(C)C)C(=O)C(C)(C)O2	-1	3	i	-9
CC(=O)NC(CCC(=O)O)C(=O)O (stereo not given)	·	4	i	·
COc1cccc(C(=O)N2CCC(CCC(=O)Nc3cccc(C)c3)CC2)c1	7	0	i	-7
OC[C@H]1O[C@@](CO)(O[C@H]2O[C@H](CO)[C@@H](O)[C@H](O)[C@H]2O)[C@@H](O[C@H]2O[C@H](CO)[C@@H](O)[C@H](O)[C@H]2O)[C@@H]1O	·	0	i	·
COc1ccc(CC(=O)NC(C)c2nnc(SCCOc3ccc(OC)cc3)n2C)cc1 (stereo not given)	5	1	+	6
O=C1Nc2ccccc2Nc2ncccc21	7	1	i	61*
O=C(CSc1nnc(-c2ccccc2O)o1)Oc1ccc(OCc2ccccc2)cc1	11	-2	+	0
COc1cc2c(cc1OC)C1=CC(=O)C(=O)N1C(C)(C)C2	-129	-14	+	7
NNC(=O)c1cccc(COc2ccc(Br)cc2)c1	14	1	+	-3
COc1cccc(C2NC(=O)NC(C)=C2C(=O)Nc2ccc(C)cc2)c1OC (stereo not given)	4	1	+	-36
Cc1cccc(NC(=O)CSc2nnc(CSc3nc(C)cc(C)n3)n2Cc2ccco2)c1	-1	-1	+	2
COc1ccccc1NC(=O)NC1(C(=O)NCC2CCCO2)CCCCC1 (stereo not given)	7	2	i	11
CN(C)S(=O)(=O)c1cccc(C(=O)Nc2ccc(S(=O)(=O)N3CCCC3)cc2)c1	-14	1	i	-1
SMILES	VLA-4 inh	SENP1 FRET inh	Myeloid diff 2	Platelet DG rel
CN1CCN(C(=O)CSc2nc(-c3cccs3)ccc2C#N)CC1	-14	-14	+	-31
COc1ccnc2c1c(=O)n(Cc1ccc(Cl)cc1)c(=O)n2C	-17	-5	i	8
Cc1ccc(S(=O)(=O)N(C)C[C@H]2OCc3cn(nn3)CCCC(=O)N([C@@H](C)CO)C[C@@H]2C)cc1	·	-1	i	·
CCCCCCc1cc2cc(-c3nnc(-c4ccccc4OC)o3)c(=O)oc2cc1O	i	-27	+	-3
NC(=O)c1sc2cc(C(F)(F)F)cnc2c1-c1cccs1	27	-70	i	2
CC(C)OC(=O)CCCN1C(=O)c2ccc(N)cc2C1=O	10	10	i	5
NNC(=O)c1oc2nc(-c3ccccc3)cc(-c3ccccc3)c2c1N	i	-20	+	-4
COc1ccccc1NC(=O)CSc1ccc(-c2ccc(-n3ccnc3)cc2)nn1	-1	-2	i	-17
COc1ccc(NS(=O)(=O)c2cc([N+](=O)[O-])ccc2N/N=C\c2c(C)[nH]c3ccccc23)cc1	i	12	+	14
O=C(c1cccc(S(=O)(=O)Nc2ccccc2F)c1)N1CCN(c2ccccc2F)CC1	-16	1	i	-11
COc1ccc(S(=O)(=O)N2CCCCC2c2cc(C(=O)Nc3ccc(OC)cc3C)no2)cc1 (stereo not given)	·	4	i	·
CN(C)c1ccc(/C=N/NC(=O)c2ccnn2C)cc1	18	1	i	73*
COc1ccc(C(=O)Cn2nc(CNc3ccc(Br)cc3)[n+]3c2CCCCC3)cc1	-9	1	i	-1
COc1ccc(C[C@@H]2OC3(C=CC(=O)C=C3)O[C@H]2Cc2ccc(OC)cc2)cc1	·	0	+	·
Nc1c(N(CCC2=CCCCC2)C(=O)c2ccc([N+](=O)[O-])o2)c(=O)[nH]c(=O)n1Cc1ccccc1	-3	-41	+	0
CC(C)N1CCc2c(sc(NC(=S)NC(=O)c3ccccc3)c2C#N)C1	-146	-29	+	-1
Cc1ccc(NC(=O)CCNC(=O)c2ccc([N+](=O)[O-])cc2)cc1C	-8	2	+	5
CCN(CC)CCC(O)(c1ccc2c(c1)OCO2)c1cc(OC)c(OC)c(OC)c1 (stereo not given)	·	3	i	·
O=C(N/N=C/c1ccc2c(c1)OCO2)c1cccs1	12	1	i	7
COc1ccc(-n2c(=S)[nH]c3cc(C(=O)NCCCN4CCCC4=O)ccc3c2=O)cc1OC	0	-1	i	-2
Cc1cc(Br)ccc1NC(=O)CN1C(=O)C2CC=CCC2C1=O (stereo not given)	2	2	i	·
CC(C)N(C(=O)[C@H]1C[C@H](CC(=O)NC(C)(C)C)C(=O)N2CCc3c([nH]c4cc(-c5ccco5)ccc34)[C@]12C)C(C)C	·	-12	i	·
CC(=O)NN1C(=O)/C(=C\c2ccc(Br)o2)SC1=S	-16	55*	i	22
C/C(Cl)=C/Cn1c(N2CCCC2)nc2c1c(=O)n(C)c(=O)n2C	10	1	+	·
CCOc1ccc(N/C=C/C(=O)c2ccccc2)c([N+](=O)[O-])c1	7	8	i	85*
SMILES	VLA-4 inh	SENP1 FRET inh	Myeloid diff 2	Platelet DG rel
Cn1ncc(Br)c1NC(=O)Nc1ccccc1	5	1	i	1
Cc1cc(C)n2c(NC3CCCCC3)c(-c3ccccn3)nc2n1	·	23	i	·
CCSc1nc(C2CC2)cc(-c2cccs2)c1C#N	0	1	i	1
COC(=O)Cn1cc(/C=C/c2cc[n+](C)cc2)c2ccccc21	-47	-37	+	0
COc1ccc(C(=O)Nc2ccccc2C(=O)Nc2cccnc2)cc1	8	1	i	64*
COc1ccc(CCNC(=O)c2cccc(S(=O)(=O)N3CCCCCC3)c2)cc1	8	2	i	·
CCOC(=O)N1CCC(N2C(=O)c3ccccc3C2Nc2cc(OC)c(OC)c(OC)c2)CC1 (stereo not given)	4	-3	i	64*
O=C(COC(=O)CCC(=O)c1ccc(F)cc1)Nc1cccc(S(=O)(=O)N2CCCC2)c1	3	5	i	59*
C(=C\c1ccccc1)/CN1CCN(C(c2ccnc3ccccc23)c2nnnn2-c2ccc3c(c2)OCCO3)CC1 (stereo not given)	·	-2	i	·

Bioassay records (PubChem)
